Experiment [1] concerns the target T1, Mitogen-activated protein kinase kinase kinase 7 (Homo sapiens) (UniProt O43318).
T1 sequence (whole entry): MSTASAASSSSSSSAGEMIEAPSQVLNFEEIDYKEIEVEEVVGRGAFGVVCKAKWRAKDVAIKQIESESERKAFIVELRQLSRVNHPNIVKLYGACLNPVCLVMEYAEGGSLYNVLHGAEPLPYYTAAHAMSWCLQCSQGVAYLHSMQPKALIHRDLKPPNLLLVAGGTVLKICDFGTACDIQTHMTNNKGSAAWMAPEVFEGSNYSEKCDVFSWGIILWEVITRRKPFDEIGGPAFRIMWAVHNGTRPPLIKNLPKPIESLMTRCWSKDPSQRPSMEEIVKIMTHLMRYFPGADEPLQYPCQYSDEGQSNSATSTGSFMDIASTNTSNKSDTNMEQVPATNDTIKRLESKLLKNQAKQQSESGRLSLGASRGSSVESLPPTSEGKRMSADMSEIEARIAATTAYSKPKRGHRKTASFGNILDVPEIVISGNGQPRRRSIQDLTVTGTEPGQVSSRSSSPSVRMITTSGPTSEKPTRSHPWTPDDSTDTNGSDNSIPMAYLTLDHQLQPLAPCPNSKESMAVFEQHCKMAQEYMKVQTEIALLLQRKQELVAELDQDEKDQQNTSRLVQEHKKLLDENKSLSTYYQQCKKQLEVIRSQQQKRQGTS
Nature of the experiment: Inhibition of TAK1 (unknown origin) at 500 nM by ADP-Glo kinase assay. (In general: ADP-Glo turns the ADP formed in a reaction into a luminescent signal.)

The target of experiment [2] is T1, Mitogen-activated protein kinase kinase kinase 7 (Homo sapiens). Nature of the experiment: Inhibition of TAK1 (unknown origin) at 100 nM by ADP-Glo kinase assay.
Experiment [3] has as its system MPC-11. Nature of the experiment: Cytotoxicity against mouse MPC-11 cells assessed as reduction in cell viability at 0.2 to 1 uM to incubated for 72 hrs by CellTiter-Blue assay. Format: functional, cell-based. The note with it: dose 0.2-1 µM. The method in brief: (§1)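 H929 (RPMI, 10% heat-inactivated FBS) or MPC-11 (DMEM, 10% FBS) cells, under 10 passages, 37 °C, 5% CO₂; 4–5 × 10³ cells/well seeded, 24 h, then compound at various concentrations for 72 h. CellTiter-Blue added for 3 h, fluorescence ex/em 560/590 nm. Normalized to DMSO-treated cells; triplicate, mean and standard deviation.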
A general note: The colour change of resazurin is a common sign of viable cells or microbes.

Experiment [4] relates to MPC-11. Briefly: Cytotoxicity against mouse MPC-11 cells assessed as reduction in cell viability at 200 nM incubated for 72 hrs by CellTiter-Blue assay. The format is functional. The method in brief: as §1
Experiment [5] concerns the target T1, Mitogen-activated protein kinase kinase kinase 7 (Homo sapiens). Briefly: Inhibition of TAK1 (unknown origin) at 20 nM by ADP-Glo kinase assay.
For experiment [6], the system named is MPC-11. Briefly: Cytotoxicity against mouse MPC-11 cells assessed as reduction in cell viability incubated for 72 hrs by CellTiter-Blue assay. Format: functional. The method in brief:
as §1

Another experiment concerns NCI-H929. Briefly: Cytotoxicity against human NCI-H929 cells assessed as reduction in cell viability incubated for 72 hrs by CellTiter-Blue assay. The format is functional. Put shortly: as §1
Experiment [7] deals with Mitogen-activated protein kinase kinase kinase 7 (Homo sapiens, UniProt O43318). Nature of the experiment: Inhibition of human TAK1 using casein as substrate in presence of [gamma-33P]-ATP by radiometric hotspot kinase assay.
Experiment [8] deals with Mitogen-activated protein kinase kinase kinase 7 (Mus musculus) (UniProt Q62073). Briefly: Inhibition of TAK1 in mouse MPC-11 cells assessed as reduction in TAK1 phosphorylation at Ser412 residue at 0.1 to 0.5 uM incubated for 48 hrs by Western blot analysis. The format is cell-based. The note with it: dose 0.1-0.5 µM. Put shortly:
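MPC-11 cells (0.5–1 × 10⁶/well) seeded, treated after 24 h for 48 h; DMSO control. BCA protein quantitation, 10% SDS-PAGE, PVDF; pTAK1, TAK1, β-actin antibodies overnight 4 °C, HRP secondaries 2 h 24 °C, chemiluminescence. Bands quantified relative to actin; duplicates, mean and standard deviation.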
(Immunoblotting shows a protein as a band on a membrane.)

By inhibition is commonly meant the change of the read-out against control, counted positive when it falls. The term GI50 denotes the concentration that inhibits growth by half. Usually pIC50 stands for −log10 of the IC50, conventionally taken in molar units.

Each structure is given as a SMILES string. pIC50: −log10 of the molar value. Activity calls are given as the source filed them. The rule behind the calls is not given here.

Sequence of Mitogen-activated protein kinase kinase kinase 7 (Mus musculus) (Q62073 whole entry): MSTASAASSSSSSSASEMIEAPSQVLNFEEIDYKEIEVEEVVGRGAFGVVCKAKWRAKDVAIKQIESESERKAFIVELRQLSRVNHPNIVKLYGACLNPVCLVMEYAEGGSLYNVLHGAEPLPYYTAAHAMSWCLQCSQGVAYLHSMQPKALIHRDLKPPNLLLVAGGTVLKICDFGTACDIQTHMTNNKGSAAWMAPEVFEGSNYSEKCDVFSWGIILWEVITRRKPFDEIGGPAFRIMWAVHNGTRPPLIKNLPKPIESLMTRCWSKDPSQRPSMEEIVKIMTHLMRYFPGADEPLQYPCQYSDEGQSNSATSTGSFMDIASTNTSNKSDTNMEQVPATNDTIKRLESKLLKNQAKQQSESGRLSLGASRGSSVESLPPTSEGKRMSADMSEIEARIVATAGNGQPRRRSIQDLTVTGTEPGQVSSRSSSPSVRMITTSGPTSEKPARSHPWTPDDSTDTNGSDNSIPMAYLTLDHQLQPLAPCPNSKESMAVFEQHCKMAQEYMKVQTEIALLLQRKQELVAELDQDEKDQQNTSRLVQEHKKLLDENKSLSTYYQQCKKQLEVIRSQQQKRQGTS

In [1], `C[C@@H]1CN(c2ccc3ncc(-c4ccccc4)n3n2)C[C@H](C)O1` showed an inhibition below 50%.

As to `Cc1n[nH]c2ccc(-c3cnc4ccc(N5CCO[C@H](C)C5)nn34)cc12`, the inhibition in experiment [1], in experiment [2] and in experiment [5] was above 50% in each case. Further, in the experiment with MPC-11 [3], the outcome was Active. The inhibition at 0.2 µM in the experiment with MPC-11 [4] is around 50%.

Take `CCc1n[nH]c2ccc(-c3cnc4ccc(N5C[C@@H](C)O[C@@H](C)C5)nn34)cc12`: the inhibition is 100% in [1], above 50% in [2] and above 50% in [5]. The GI50 is 94 nM with MPC-11 [6] and 30 nM in the experiment with NCI-H929.

Turning to `Cc1n[nH]c2ccc(-c3cnc4ccc(N5C[C@@H](C)O[C@H](C)C5)nn34)cc12`, the inhibition in experiment [1], in experiment [2] and in [5] was above 50% in each case. For the same molecule, the result in the experiment on MPC-11 [3] was Active.

Turning to `C[C@@H]1CN(c2ccc3ncc(-c4cccc(C#N)c4)n3n2)C[C@H](C)O1`, the inhibition in experiment [1] was below 50%.

On to `Cc1n[nH]c2ccc(-c3cnc4ccc(N5CC6CCC(C5)O6)nn34)cc12`, for which the inhibition in experiment [1], in [2] and in experiment [5] was above 50% in each case. Besides, the GI50 in the experiment on MPC-11 [6] turned out to be 131 nM; in the experiment on NCI-H929, 33 nM. The outcome with MPC-11 [3] was Active.

In experiment [1], `Cc1nc2ccc(N3C[C@@H](C)O[C@@H](C)C3)nn2c1-c1ccc2[nH]nc(C)c2c1` had an inhibition below 50%.

In the case of `C[C@@H]1CN(c2ccc3ncc(-c4ccc5c(cnn5C)c4)n3n2)C[C@H](C)O1`, in [1], the inhibition is below 50%.

As to `C[C@@H]1CN(c2ccc3ncc(-c4ccc(Cl)cc4)n3n2)C[C@H](C)O1`, the inhibition in experiment [1] is below 50%.

In the case of `C[C@@H]1CN(c2ccc3ncc(-c4ccc5c(c4)CC(=O)N5)n3n2)C[C@H](C)O1`, in experiment [1], the inhibition is below 50%.

On to `Cc1n[nH]c2ccc(-c3cnc4ccc(N5C[C@H]6C[C@@H]5CO6)nn34)cc12`, for which the inhibition in experiment [1], in [2] and in experiment [5] was above 50% each time. Further, the GI50 in the experiment with MPC-11 [6] amounted to 155 nM; in the experiment on NCI-H929, 71 nM. Further, the result in the experiment with MPC-11 [3] was Active.

In the case of `Cc1n[nH]c2ccc(-c3cnc4ccc(N5CCOC(C)(C)C5)nn34)cc12`, the figures for the inhibition in experiment [1], in experiment [2] and in [5] were 100%, above 50% and above 50%, respectively. Further, the GI50 was 126 nM in the experiment with MPC-11 [6] and 24 nM in the experiment with NCI-H929. In addition, the outcome in the experiment on MPC-11 [3] was Active.

On to `CCCn1/c(=N/C(=O)c2cccc(C(N)=O)c2)[nH]c2ccccc21`, for which the results for the GI50 in the experiment on MPC-11 [6] and with NCI-H929 were 8500 nM and 51000 nM, respectively. Besides, the pIC50 in [7] is 6.73.

In turn, `C[C@@H]1CN(c2ccc3ncc(-c4ccc(CC#N)cc4)n3n2)C[C@H](C)O1` had an inhibition in experiment [1] below 50%.

As for `C[C@@H]1CN(c2ccc3ncc(-c4ccc5[nH]ncc5c4)n3n2)C[C@H](C)O1`, the inhibition in experiment [1] and in [2] was above 50% each time.

`C[C@@H]1CN(c2ccc3ncc(-c4ccc(OC(F)(F)F)cc4)n3n2)C[C@H](C)O1` registered an inhibition in experiment [1] below 50%.

With `Cc1n[nH]c2ccc(-c3cnc4ccc(N5C[C@@H]6C[C@H]5CO6)nn34)cc12`, the inhibition in experiment [1], in [2] and in [5] was above 50% in each case. Also, the GI50 came to 101 nM in the experiment on MPC-11 [6] and 45 nM with NCI-H929. Moreover, the result in the experiment with MPC-11 [3] was Active.

The molecule `C[C@@H]1CN(c2ccc3ncc(-c4cccc5[nH]ncc45)n3n2)C[C@H](C)O1` displayed an inhibition in [1] below 50%.

Consider `C[C@@H]1CN(c2ccc3ncc(-c4ccc5cnn(C)c5c4)n3n2)C[C@H](C)O1`, for which the inhibition in experiment [1] and in experiment [2] was above 50% in each case.

In experiment [1], `C[C@@H]1CN(c2ccc3ncc(-c4cccc(S(C)(=O)=O)c4)n3n2)C[C@H](C)O1` gave an inhibition below 50%.

Molecule `C[C@@H]1CN(c2ccc3ncc(-c4ccncc4)n3n2)C[C@H](C)O1` had an inhibition in experiment [1] below 50%.

For `Cc1n[nH]c2ccc(-c3cnc4cccnn34)cc12`, the inhibition in [2] is 26%.

`C[C@@H]1CN(c2ccc3ncc(-c4ccc(C(F)(F)F)cc4)n3n2)C[C@H](C)O1`: in experiment [1], the inhibition was below 50%.

In experiment [1], `C[C@@H]1CN(c2ccc3ncc(-c4cccnc4)n3n2)C[C@H](C)O1` returned an inhibition below 50%.

Turning to `Cc1n[nH]c2ccc(-c3cnc4ccc(N5CCO[C@@H](C)C5)nn34)cc12`, the figures for the inhibition in experiment [1], in experiment [2] and in [5] were 100%, above 50% and above 50%, respectively. Also, the outcome in the experiment with MPC-11 [3] was inactive. Besides, the inhibition entry in the experiment with MPC-11 [4] was “inactive”.

As to `C[C@@H]1CN(c2ccc3ncc(-c4ccc(S(N)(=O)=O)cc4)n3n2)C[C@H](C)O1`, the inhibition in experiment [1] was below 50%.

For the molecule `Cc1n[nH]c2ccc(-c3cnc4ccc(N5C[C@@H](C)O[C@@H](C)C5)nn34)cc12`, the inhibition in experiment [1] was 100%; in experiment [2] it was 95%; in experiment [5] it was above 50%. For the same molecule, the GI50 stood at 72 nM in the experiment with MPC-11 [6] and 87 nM in the experiment on NCI-H929. Besides, the inhibition entry in [8] is “Active”.

`C[C@@H]1CN(c2ccc3ncc(-c4ccc5cn[nH]c5c4)n3n2)C[C@H](C)O1`: the inhibition in [1] and in experiment [2] was above 50% each time.

As for `C[C@@H]1CN(c2ccc3ncc(-c4ccc(C(N)=O)cc4)n3n2)C[C@H](C)O1`, the figures for the inhibition in [1] and in experiment [2] were 74% and below 50%, respectively.

In turn, `C[C@@H]1CN(c2ccc3ncc(-c4ccc(F)c(C#N)c4)n3n2)C[C@H](C)O1` showed an inhibition in experiment [1] below 50%.

Molecule `C[C@@H]1CN(c2ccc3ncc(-c4ccc(C#N)cc4)n3n2)C[C@H](C)O1` displayed an inhibition in [1] below 50%.

As for `C[C@@H]1CN(c2ccc3ncc(-c4ccc(F)cc4)n3n2)C[C@H](C)O1`, the inhibition in [1] was below 50%.

With `COCCN1CCN(c2ccc3ncc(-c4ccc5[nH]nc(C)c5c4)n3n2)CC1`, the values for the inhibition in [1] and in experiment [2] were above 50% and 46%, respectively.

As to `Cc1n[nH]c2ccc(-c3cnc4ccc(N5CCOCC5)nn34)cc12`, the results for the inhibition in experiment [1] and in experiment [2] were above 50% and 91%, respectively.

`CNC(=O)c1ccc(-c2cnc3ccc(N4C[C@@H](C)O[C@@H](C)C4)nn23)cc1` showed an inhibition in experiment [1] below 50%.
